Assay [1] in a line: inhibitors of TNFa-induced NFkB p65 translocation, primary screen, imaging, HUVEC, MLSMR starter and 10KST1 sets (AID 438;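 active = inhibition above 20% together with a positive visual image hit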;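 also: compound added about 3h40 before a 20 min TNFalpha stimulation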;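 as to inhibition: signal is the nuclear over cytoplasmic p65 intensity ratio per well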). The conditions noted are these: HUVEC TNFa-induced p65 nuclear translocation; cell count: measured here: nuclei count (cytotoxicity indicator), at 2.08 µM; inhibition: at 2 µM, stronger effect = higher value, 0% TNFa-plus-vehicle, 100% no-TNFa wells.
Assay [2] is described as follows: reduction of polyQ htt aggregates in cells – imaging, exon1htt(103Q)mCFP cells, high-content imaging, primary screen (AID 483;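 active = visual image review flags a hit and inhibition of aggregation exceeds 20%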;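 also: compound exposure lasted 3 days before fixation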;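 as to nuclei count: percent of the per-plate median nuclei count of sample wells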). The settings on record: exon1htt(103Q)mCFP cell line, aggregate imaging, at 2 µM; inhibition of aggregation: stronger effect = higher value; nuclei count: measured here: cell count, toxicity.
Assay [3] is described as follows: endothelial E-selectin expression blockers – imaging, HUVEC, immunofluorescence, MLSMR starter and 10KST1 sets, primary screen (AID 487;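 active = visually confirmed hit in the image check and inhibition above 20%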;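 as to inhibition: signal is fraction of cell area covered by stained E-selectin grains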;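 as to nuclei count: 100% = median nuclei count of all wells on the same plate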). The conditions noted are these: HUVEC TNFalpha-induced E-selectin immunofluorescence imaging, at 2 µM; inhibition: stronger effect = higher value; nuclei count: measured here: cell number, toxicity.
For assay [4], the target named is Voltage-gated potassium channel subunit beta-2 (Rattus norvegicus) (UniProt P62483). Description: inhibitors of rat Kvbeta2 reductase activity – biochemical, NADPH fluorescence, primary screen (AID 622;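 active = fluorescence slope higher than the sample average by over 3 SD, cut at about -0.22 in these data, passing the limit was not always enough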;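 also: slope of raw intensity against log time taken from 70 to 1610 s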). The conditions noted are these: recombinant KvBeta, 4-cyanobenzaldehyde reduction, at 10 µM, stronger effect = higher value.
Assay [5] has the same target. Description: enhancers of rat Kvbeta2 NADPH turnover – biochemical, NADPH fluorescence, primary screen (AID 623;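 active = NADPH fluorescence slope more negative than the mean of all samples by about 3 SD, 99.7% confidence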;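 also: fluorescence intensity change per second fitted from 20 to 320 s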). The conditions noted are these: Recombinant KvBeta, NADPH fluorescence decrease slope, 10 min; at 10 µM; stronger effect = lower value.
Assay [6] concerns the target Alpha-2C adrenergic receptor (Homo sapiens) (UniProt P18825). Nature of the assay: compounds altering alpha2C-coupled GIRK flux – cell-based, HEK293 alpha2C/GIRK1/2, thallium flux, primary screen (AID 624).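 Also: slope of fluorescence ratio to pre-addition baseline per second over 15 to 24 s.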 The settings on record: thallium flux BTC fluorescence, at 10 µM, actives lie on both sides.
Assay [7] in a line: inhibitors of larval lipid processing in zebrafish, primary screen, whole organism, PED6 fluorescence, gall bladder and intestine (AID 686;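 active = a full or partial loss of lipid-probe fluorescence in the fish gall bladder, intestine or both, judged by eye; inactive = no fluorescence loss, or compound toxic to the fish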;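 also: larvae 5 to 7 days old with five fish per well; signal comes from phospholipase A2 cleavage of quenched PED6 carried via bile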). The conditions noted are these: Zebrafish larvae PED6 lipid processing, fluorescence scoring; screened at 20 µM (by protocol). In a few lines: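 Incubation: overnight exposure of larvae to compound plus PED6 / Test system: live zebrafish larvae aged 5-7 days, whole organism / Amount: 5 larvae per well / Read-out basis: visual per-well fluorescence inhibition score / Signal: visual fluorescence microscopy scoring of gall bladder, gut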

The nature of assay [8]: blockers of RIG-like receptor reporter activation – cell-based, Sendai virus stimulus, luciferase, 10K MLSCN set, TLR/RLR signaling modifier project, primary screen (AID 602276;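 active = inhibition at or above 50% at 10 µM; inactive = inhibition below 50%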;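 also: firefly luciferase from ISG56 promoter only with Renilla not read in this screen; 0% = Sendai virus plus DMSO and 100% = medium plus DMSO without virus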). The settings on record: HEK293 RL24 IRF3 luciferase reporter, at 10 µM, stronger effect = higher value.
Assay [9] can be described thus: TLR3 IRF3 reporter activation blockers – cell-based, poly I:C stimulus, luciferase, 10K MLSCN set, primary screen (AID 602277;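 active = inhibition of the reporter signal at or above 50%; inactive = inhibition below 50%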). The settings on record: HEK293-TLR3 RL24 IRF3 luciferase reporter, at 10 µM, stronger effect = higher value. (In general: A reporter such as luciferase makes a cellular process visible.)

The values below come from PubChem BioAssay.

By inhibition is commonly meant the change of the read-out against control, counted positive when it falls.

Activity calls are given as the source filed them.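 The calls were made as follows, unless noted: active = fluorescence slope after compound addition differing from the mean of all screened samples at 99.7% confidence, in either direction; inactive = the rest.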

Voltage-gated potassium channel subunit beta-2 (Rattus norvegicus), sequence (P62483 whole entry, looked up): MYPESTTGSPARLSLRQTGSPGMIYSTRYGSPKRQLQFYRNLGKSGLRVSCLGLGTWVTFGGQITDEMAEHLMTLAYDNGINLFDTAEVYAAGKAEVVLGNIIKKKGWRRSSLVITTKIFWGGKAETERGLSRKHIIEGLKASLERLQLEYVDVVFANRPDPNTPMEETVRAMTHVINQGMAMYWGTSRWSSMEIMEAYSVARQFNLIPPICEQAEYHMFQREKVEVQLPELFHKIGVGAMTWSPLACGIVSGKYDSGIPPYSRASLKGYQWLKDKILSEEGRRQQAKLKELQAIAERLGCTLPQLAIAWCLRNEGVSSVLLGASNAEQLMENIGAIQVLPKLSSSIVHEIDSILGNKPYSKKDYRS
Alpha-2C adrenergic receptor (Homo sapiens), sequence (P18825 whole entry, looked up): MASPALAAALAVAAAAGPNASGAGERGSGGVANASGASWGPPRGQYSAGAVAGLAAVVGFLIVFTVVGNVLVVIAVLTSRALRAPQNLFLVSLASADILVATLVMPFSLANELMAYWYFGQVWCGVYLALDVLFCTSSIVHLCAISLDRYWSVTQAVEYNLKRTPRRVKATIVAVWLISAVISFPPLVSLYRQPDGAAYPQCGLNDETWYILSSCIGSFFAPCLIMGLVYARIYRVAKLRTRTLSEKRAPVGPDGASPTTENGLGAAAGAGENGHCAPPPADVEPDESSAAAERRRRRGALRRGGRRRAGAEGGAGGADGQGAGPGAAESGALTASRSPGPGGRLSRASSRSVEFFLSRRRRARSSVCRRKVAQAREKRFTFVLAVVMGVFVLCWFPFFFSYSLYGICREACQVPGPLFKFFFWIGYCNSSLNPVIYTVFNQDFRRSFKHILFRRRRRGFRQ

Consider `O=P(CCNCc1ccco1)(c1ccccc1)c1ccccc1`, for which the cell count in assay [1] was determined as 322. For the same molecule, the inhibition in assay [1] was 9.5% (inactive); in assay [3], 1.5% (inactive); in assay [8], 139% (active); in assay [9] it was 91.3% (active). The inhibition of aggregation in [2] is -14.2% (inactive). In addition, the nuclei count is 107% in assay [2] and 112% in assay [3]. Also, the fluorescence slope in [4] is -0.382 (inactive). For the same molecule, the NADPH fluorescence slope in [5] was -2.4e-05 (inactive). Besides, in [6], the slope was 0.00716 (inactive). For the same molecule, the outcome in [7] was inactive.

Take `Cc1cc(NC(=O)CSc2nc3c(c(-c4cccnc4)c2C#N)CCC3)no1`: the cell count in [1] worked out at 595. Besides, the inhibition in assay [1] was -2.9% (inactive); in [3], 15.2% (inactive); in assay [8], 0.978% (inactive); in [9] it was -3.11% (inactive). Moreover, the inhibition of aggregation in assay [2] is 0.1% (inactive). Besides, the nuclei count in assay [2] was 96.3%; in assay [3], 88.6%. Moreover, the fluorescence slope in assay [4] was -0.337 (inactive). The NADPH fluorescence slope in assay [5] is -6.5e-05 (inactive). Moreover, the slope in [6] was 0.00719 (inactive). In [7], the call was inactive.

For the molecule `O=C(Nc1ccccc1)N(CCCN1CCOCC1)Cc1cc2cc3c(cc2[nH]c1=O)OCCO3`, the cell count in assay [1] stood at 390. Moreover, the inhibition in assay [1] was 8% (inactive); in assay [3], -24.2% (inactive); in assay [8] it was -3.35% (inactive); in [9] it was 8.69% (inactive). The inhibition of aggregation in [2] was 20.1% (inactive). Further, the nuclei count in [2] worked out at 70.5%; in assay [3], 98.3%. Also, the fluorescence slope in [4] is -0.412 (inactive). The NADPH fluorescence slope in [5] was -4.1e-05 (inactive). In addition, in assay [6], the slope was 0.00525 (inactive). Besides, the molecule was classed as inactive in assay [7].

Turning to `O=c1c2cnn(-c3ccccc3)c2ncn1/N=C/c1ccncc1`, in [1], the cell count was found to be 476. Moreover, the inhibition in assay [1] was -7.8% (inactive); in assay [3], -71.4% (inactive); in assay [8], 11.6% (inactive); in assay [9], 11.3% (inactive). Further, in assay [2], the inhibition of aggregation is 3.3% (inactive). For the same molecule, the nuclei count in assay [2] was found to be 119%; in [3] it was 108%. In addition, the fluorescence slope in [4] was -0.378 (inactive). Besides, the NADPH fluorescence slope in assay [5] was -5.9e-05 (inactive). The slope in assay [6] is 0.00444 (inactive). Moreover, the outcome in assay [7] was inactive.

Regarding `CCCN1CCN(C(=O)Cn2cccc2C(=O)c2ccccc2)CC1`, the cell count in [1] was 568. Also, the inhibition in [1] was 5.4% (inactive); in assay [3] it was -0.1% (inactive); in [8] it was 7.77% (inactive); in assay [9] it was 11.7% (inactive). For the same molecule, the inhibition of aggregation in assay [2] is -4.9% (inactive). The figures for the nuclei count in assay [2] and in assay [3] were 109% and 108%, respectively. Moreover, in assay [4], the fluorescence slope is -0.405 (inactive). Besides, in assay [5], the NADPH fluorescence slope was -5.8e-05 (inactive). Moreover, the slope in assay [6] was 0.00424 (inactive). Further, in [7], the call was inactive.

Regarding `O=C(Cc1nc2ccccc2s1)c1ccc(O)cc1O`, the cell count in assay [1] turned out to be 322. The inhibition in assay [1] is 1.1% (inactive); in [3], -98.2% (inactive); in assay [8], -33.1% (inactive); in assay [9] it was -88.7% (inactive). Further, the inhibition of aggregation in [2] is -15.5% (inactive). The nuclei count in assay [2] was 88.3%; in [3], 124%. In assay [4], the fluorescence slope is -0.391 (inactive). The NADPH fluorescence slope in assay [5] is -0.000109 (inactive). In addition, the slope in assay [6] was 0.00457 (inactive). Further, in [7], the result was inactive.

For the molecule `Cn1c(=O)c2c(nc(N3CCN(c4ccccc4)CC3)n2CCCc2ccccc2)n(C)c1=O`, the cell count in [1] came to 702. For the same molecule, the inhibition was 1.4% (inactive) in assay [1], 20.4% (inactive) in [3], 10.7% (inactive) in [8] and -10.5% (inactive) in assay [9]. For the same molecule, the inhibition of aggregation in assay [2] was -15.2% (inactive). Also, the nuclei count turned out to be 99.1% in [2] and 96.5% in assay [3]. Further, the fluorescence slope in assay [4] is -0.339 (inactive). For the same molecule, the NADPH fluorescence slope in assay [5] is -3.2e-05 (inactive). The slope in [6] was 0.00552 (inactive). The call in [7] was inactive.

Take `O=C(COC(=O)CCOc1ccccc1)Nc1ccc(Cl)cn1`: in assay [1], the cell count worked out at 723. Further, the inhibition in assay [1] is 5.7% (inactive); in assay [3], 35.5% (inactive); in assay [8] it was 5.25% (inactive); in assay [9], 8.02% (inactive). For the same molecule, the inhibition of aggregation in [2] was -12.2% (inactive). The nuclei count in assay [2] was 101%; in assay [3], 88.1%. Further, the fluorescence slope in assay [4] is -0.489 (inactive). In addition, the NADPH fluorescence slope in assay [5] is -1.8e-05 (inactive). For the same molecule, the slope in assay [6] is 0.00492 (inactive). For the same molecule, the molecule was called inactive in assay [7].

`O=C(CN1C(=O)c2ccccc2C1=O)Nc1ccc(S(=O)(=O)NCC2CCCO2)cc1` (configuration not stated): the cell count in [1] stood at 389. In addition, the inhibition is -6% (inactive) in assay [1], -52.4% (inactive) in [3], -1.96% (inactive) in assay [8] and 98.2% (active) in assay [9]. In assay [2], the inhibition of aggregation is -2.4% (inactive). Also, the nuclei count in assay [2] turned out to be 93.4%; in assay [3], 107%. Further, the fluorescence slope in assay [4] was -0.412 (inactive). Moreover, the NADPH fluorescence slope in assay [5] was -2.5e-05 (inactive). Also, the slope in [6] was 0.00503 (inactive). For the same molecule, in assay [7], the molecule was classed as inactive.

Take `O=C(CN1CCN(c2nc(-c3ccc(Cl)cc3)cs2)CC1)NCc1ccco1`: the cell count in assay [1] was determined as 638. In addition, the inhibition in assay [1] is -7.3% (inactive); in assay [3], -53.5% (inactive); in assay [8], -3.86% (inactive); in [9], 98.3% (active). For the same molecule, the inhibition of aggregation in [2] is 9.3% (inactive). In addition, the nuclei count in assay [2] turned out to be 90.1%; in assay [3], 108%. In addition, the fluorescence slope in [4] was -0.463 (inactive). Further, in assay [5], the NADPH fluorescence slope is -3.9e-05 (inactive). Further, the slope in assay [6] is 0.00435 (inactive). Besides, the molecule was classed as inactive in assay [7].

`O=C(NCc1ccco1)c1cc2sccc2n1Cc1ccccc1`: in [1], the cell count came to 455. The inhibition is 5% (inactive) in assay [1], -33.7% (inactive) in assay [3], -19.7% (inactive) in [8] and -28.5% (inactive) in assay [9]. Moreover, in assay [2], the inhibition of aggregation was 8.8% (inactive). The nuclei count in assay [2] is 114%; in [3], 110%. In addition, in [4], the fluorescence slope was -0.463 (inactive). Besides, the NADPH fluorescence slope in [5] is 5.4e-05 (inactive). In addition, the slope in assay [6] is 0.00405 (inactive). The molecule was classed as inactive in [7].
